Assay results from the RNAGym collection of RNA variant scans (doi:10.1126/science.aae0568).
This sample holds only a part of the variants without activity.

B1: tRNA (parent)
chain: GUUCCGUUGGCGUAAUGGUAACGCGUCUCCCUCCUAAGGAGAAGACUGCGGGUUCGAGUCCCGUACGGAACG

Variants of: B1
Assay: yeast fitness relative to wild type (ratio to wild type); higher = fitter; tRNA-Arg(CCU), competitive growth, 37 C, YPD
Method in brief: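 Variants of the tRNA-Arg(CCU) gene were chemically synthesised with a 3% per-site mutation rate across 69 sites and placed at the native genomic locus in Saccharomyces cerevisiae. Six parallel replicates of the pooled strains were competed in YPD at 37°C for 24 hours, and gene amplicons from the start and end populations were read by 100-nucleotide paired-end sequencing. Darwinian fitness relative to wild type was derived from changes in genotype frequencies. Genotypes required ≥ 100 starting reads, and estimates < 0.5 were set to 0.5.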

Going from GUUCCGUUUGCGUAAUGGUAACGCGUCUCCCUCCUAAGGAGAAGACUGCAGGUUCGAGUCCCGUACGGAACG [G9U G50A] to GUUCCGUUUGCGUAAAGGUAACGCGUCUCCCUCCUCGGGAGAAGACUGCGGGUUCCAGUCCCGUACGGAACG [G9U U16A A36C A37G G56C], the yeast fitness falls from 0.663 to ≤ 0.5.

Going from GUUCCGUUUGCGUAAGGGUAACGCGUCUCCCUCCUAAGGAGAAGACUGCGGGUUCGAGUCCCGUAAGGAACG [G9U U16G C66A] to GUUCCGUUGACGUAAUGGUAACGCGUCUCCCUCCUAAGGAGAAGACUGCGGGUUCGAGUCCCGUACGGAACG [G10A], the yeast fitness rises from ≤ 0.5 to 0.705.

Compared with GUUCCGUUGACGUCAUGGUAACGCGUCUACCUCCUAAGGAGAAGACUGCGGGUUCGAGUCCCGUACGGAACG [G10A A14C C29A], GUUCCGUUGACGUCAUGGUAACGCGUCUCCCUCUUAAGGAGGAGACUGCGGGUUCGAGUCCCGUACGGAACG [G10A A14C C34U A42G] is higher in yeast fitness: ≤ 0.5 for the first, 0.65 for the second.

GUUCCGUUGACGUGAUGGUAACGCGUCUCCCUCCUGAGGAGAAGACUGCGGGUUCGAGUCCCGUACGGAACG [G10A A14G A36G] and GUUCCGUUGACGUGAUGGUAACGCGUCUCCCUCGUAAGGAGAAGACUGCGGGUUCGAGUCCCGUACGGAACG [G10A A14G C34G] cannot be ordered by yeast fitness: ≤ 0.5 for the first, ≤ 0.5 for the second.

GUUCCGUUGACGUUAUGGUGACGCGGCUCCGUCGUAAGGAGUCGACUGCCGGUUCGAGUCCCGUACGGAACG [G10A A14U A20G U26G C31G C34G A42U A43C G50C] and GUUCCGUUGACGUUAUGGUGACGCGGCUCCGUCGUAAGGAGUCGACUGCCGGUUCGAGUCCCGUACGGACCG [G10A A14U A20G U26G C31G C34G A42U A43C G50C A70C] cannot be ordered by yeast fitness: ≤ 0.5 for the first, ≤ 0.5 for the second.

Compared with GUUCCGUUGACGUUAUGGUACCGCGUCUUCCUCCUAAGGAGAAGACUGCGGGUUCGAGUACCGUACGGAACG [G10A A14U A21C C29U C60A], GUUCCGUUGACGUUAUGGUAACGCGUCUCCCUCCUAAGGAGACGACUGCGGGUUCGAGUCCCGUACGGCACG [G10A A14U A43C A69C] is lower in yeast fitness: 0.647 for the first, ≤ 0.5 for the second.

Going from GUUCCGUUGACGUACUGGUAACGCGUCUCCCUCCUAAGGAGAAGACUGAGGGUUCGAGUCUGGUACGGAACG [G10A A15C C49A C61U C62G] to GUUCCGUUGACGUACUGGUAACGCAUCUCCCUCCUAAGGAGAAGACCGCGGGUUCGAGUCCCGUAUGGAACG [G10A A15C G25A U47C C66U], the yeast fitness rises from ≤ 0.5 to 0.558.

Going from GUUCCGUUGACGUAGUGGUAACGCGUCUCCCUCCUAAGGAGCAGACUGCGGGUUCGAGUCCCGUACGGAACG [G10A A15G A42C] to GUUCCGUUGACGUAGUGGUAACGCGUCUCCCUCCUAAGGAGAAGACUGCGGGUUUGAGUCCCGUACGGAACG [G10A A15G C55U], the yeast fitness rises from ≤ 0.5 to 0.591.

GUUCCGUUGACGUAUUGGUAACGCGUCUCCCUCCUUAGGAGAAGACUGCGGGUUCGAGUCCCGUACGGACCG [G10A A15U A36U A70C] and GUUCCGUUGACGUAAUGGUCACGUGUCUCCCUCCUAAGGAGAAGACUGCGGGUUCGGGUCUCGUACGGAACG [G10A A20C C24U A57G C61U] cannot be ordered by yeast fitness: ≤ 0.5 for the first, ≤ 0.5 for the second.

Going from GUUCCGUUGACGUAAUGGUCACGCGUGUCCCUCCUAAGGGGAAGACUGCGGGUUCGAGUCCCGUACGGAACG [G10A A20C C27G A40G] to GUUCCGUUGACGUAAUGGUCACGCGUCUGCCUCCUAAGGAGAAGACUGCGGGUUCGAGUCCCGUACGGAACG [G10A A20C C29G], the yeast fitness rises from ≤ 0.5 to 0.597.

GUUCCGUUGACGUAAUGGUCACGCGUCUCCCUCCUAAAGAAAAGACUGCGGGUUCGAGUCCCGUACGGAACG [G10A A20C G38A G41A] and GUUCCGUUGACGUAAUGGUGACACGUCUCCCUCCUAGGGCGAAGACUGCGGGUUCGAGUCCCGUAUGGAACG [G10A A20G G23A A37G A40C C66U] cannot be ordered by yeast fitness: ≤ 0.5 for the first, ≤ 0.5 for the second.

GUUCCGUUGACGUAAUGGUGACGCGCCUCCCUCCUAAGAAGAAGACUGCGGGUUCGAGUCCCGUACGGAACG [G10A A20G U26C G39A] and GUUCCGUUGACGUAAUGGUUACGCGUCUCCCUCCUAAGGAGGAGACUGCGGGUUCGAGUUCCGAAAGAGACG [G10A A20U A42G C60U U64A C66A G68A A69G] cannot be ordered by yeast fitness: ≤ 0.5 for the first, ≤ 0.5 for the second.

Going from GUUCCGUUGACGUAAUGGUUACGCGUCUCCCUCCUAAGGAGAAGACUGCGGGUUCGAGUCCCGUACGGACCG [G10A A20U A70C] to GUUCCGUUGACGUAAUGGUUACGCGUUUCCCUCCCAAGGAGAAGACUCCGGGUUCGAGUACCGUACGGAACG [G10A A20U C27U U35C G48C C60A], the yeast fitness falls from 0.579 to ≤ 0.5.

Compared with GUUCCGUUGACGUAAUGGUUACGCGUCUCCCUCCCAAGGAGAAGACUCCGGGUUCGAGUCCCGUACGGAACG [G10A A20U U35C G48C], GUUCCGUUGACGUAAUGGUUACGCGUCUCCCUCCCAAGGAGAAGACUCCGGGUUCGAGUACCGUACGGCACG [G10A A20U U35C G48C C60A A69C] is lower in yeast fitness: 0.723 for the first, ≤ 0.5 for the second.

Compared with GUUCCGUUGACGUAAUGGUACCGAGUCUCCCUCCUAAGGAGAAGACUGCGGGUUCGAGUCCCGUACGGAACG [G10A A21C C24A], GUUCCGUUGACGUAAUGGUACCGAGUCUCCCUCCUAAGGAGAAGACUGCGGGUUCGAGUCCCGUCCGGAACG [G10A A21C C24A A65C] is higher in yeast fitness: ≤ 0.5 for the first, 0.521 for the second.

First: GUUCCGUUGACGUAAUGGUACCGAGUCUCCCUCCUAAGGAGAAGACUGCGGGUUCGAGUCCCGUCCGGCACG [G10A A21C C24A A65C A69C]
Second: GUUCCGUUGACGUAAUGGUAGUGCGUCUCCCUCCUAAGGAGAAGACUGCGGGUUCGAGUCCCGUACGGAACG [G10A A21G C22U]
The yeast fitness of the first is lower: ≤ 0.5 for the first, 0.606 for the second.

Compared with GUUCCGUUGACGUAAUGGUAGCGCGUCUACCUCCUAAGGAGAAGACUGCGGGUUCGAGUCCCGUACGGAACG [G10A A21G C29A], GUUCCGUUGACGUAAUGGUAGCGCGUCUCUCUCCUAAGGAGAAGACUGCCGGUUCGAGUCCCGUACGGAACG [G10A A21G C30U G50C] is higher in yeast fitness: 0.519 for the first, 0.752 for the second.

GUUCCGUUGACGUAAUGGUAGCGCGUCCCCCUCCUAAGGAGAAGACUGCGGGUUCGAGUCCCGUACGGAACG [G10A A21G U28C] and GUUCCGUUGACGUAAUGGUAUCGCGUCUCCCUCCUAAGGAGGAGACUGCGGGUUCGAGUCCCGUACGGAACG [G10A A21U A42G] cannot be ordered by yeast fitness: ≤ 0.5 for the first, ≤ 0.5 for the second.

In the case of GUUCCGUUGACGUAAUGGUAUCGCGUCUCCAUCCUAAGCAGAAGACUGCGGGUUCGAGUCCGGUACGAAACG [G10A A21U C31A G39C C62G G68A], the yeast fitness is reported as ≤ 0.5.
